# The source made the active and inactive calls. No cut-off for these calls is given here.
# Key:
# [1] = test system: Heart; assay: Biodistribution in ddY mouse heart at 0.1 to 0.4 uCi, iv after 2 mins by gamma counting; assay type: ADME, organism-based; conditions: in vivo
# How it was run: (§1)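 [125I]ligand (0.1–0.4 µCi) in 100 µL PBS (pH 7.4) containing 30 µL DMSO, injected into the tail vein of ddY mice (5 weeks, 22–25 g). Mice sacrificed at 2, 10, 30 and 60 min. Organs removed, weighed and gamma-counted. Values are % injected dose per gram, except stomach as % dose per organ. Mean (SD) of 3–6 mice per time point.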
# [2] = test system: Liver; assay: Biodistribution in ddY mouse liver at 0.1 to 0.4 uCi, iv after 10 mins by gamma counting; assay type: ADME, organism-based; conditions: in vivo; how it was run: as §1
# [3] = test system: Blood; assay: Biodistribution in ddY mouse blood at 0.1 to 0.4 uCi, iv after 60 mins by gamma counting; assay type: ADME, organism-based; conditions: in vivo, 1 h; how it was run: as §1
# [4] = n-octanol-sodium phosphate buffer partition co-efficient, log D of the compound at pH 7.4 by shake flask method; assay type: physicochemical
# How it was run: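 Shake-flask partition between n-octanol and sodium phosphate buffer, pH 7.4, shaken 10 min at room temperature, then centrifuged. Weighed 0.5 mL samples of each layer counted. log D from the ratio of cpm per gram of octanol to cpm per gram of buffer; n = 3.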
# [5] = test system: Pancreas; assay: Biodistribution in ddY mouse pancreas at 0.1 to 0.4 uCi, iv after 10 mins by gamma counting; assay type: ADME, organism-based; conditions: in vivo; how it was run: as §1
# [6] = test system: Heart; assay: Biodistribution in ddY mouse heart at 0.1 to 0.4 uCi, iv after 30 mins by gamma counting; assay type: ADME, organism-based; conditions: in vivo, 0.5 h; how it was run: as §1
# [7] = test system: Lung; assay: Biodistribution in ddY mouse lung at 0.1 to 0.4 uCi, iv after 60 mins by gamma counting; assay type: ADME, organism-based; conditions: in vivo, 1 h; how it was run: as §1
# [8] = test system: Stomach; assay: Biodistribution in ddY mouse stomach assessed per organ at 0.1 to 0.4 uCi, iv after 2 mins by gamma counting; assay type: ADME, organism-based; conditions: in vivo; how it was run: as §1
# [9] = test system: Pancreas; assay: Biodistribution in ddY mouse pancreas at 0.1 to 0.4 uCi, iv after 60 mins by gamma counting; assay type: ADME, organism-based; conditions: in vivo, 1 h; how it was run: as §1
# [10] = test system: Blood; assay: Biodistribution in ddY mouse blood at 0.1 to 0.4 uCi, iv after 2 mins by gamma counting; assay type: ADME, organism-based; conditions: in vivo; how it was run: as §1
# [11] = test system: Brain; assay: Biodistribution in ddY mouse brain at 0.1 to 0.4 uCi, iv after 10 mins by gamma counting; assay type: ADME, organism-based; conditions: in vivo; how it was run: as §1
# [12] = test system: Intestine; assay: Biodistribution in ddY mouse intestine at 0.1 to 0.4 uCi, iv after 30 mins by gamma counting; assay type: ADME, organism-based; conditions: in vivo, 0.5 h; how it was run: as §1
# [13] = test system: Kidney; assay: Biodistribution in ddY mouse kidney at 0.1 to 0.4 uCi, iv after 10 mins by gamma counting; assay type: ADME, organism-based; conditions: in vivo; how it was run: as §1
# [14] = test system: Lung; assay: Biodistribution in ddY mouse lung at 0.1 to 0.4 uCi, iv after 2 mins by gamma counting; assay type: ADME, organism-based; conditions: in vivo; how it was run: as §1
# [15] = test system: Stomach; assay: Biodistribution in ddY mouse stomach assessed per organ at 0.1 to 0.4 uCi, iv after 30 mins by gamma counting; assay type: ADME, organism-based; conditions: in vivo, 0.5 h; how it was run: as §1
# [16] = test system: Pancreas; assay: Biodistribution in ddY mouse pancreas at 0.1 to 0.4 uCi, iv after 2 mins by gamma counting; assay type: ADME, organism-based; conditions: in vivo; how it was run: as §1
# [17] = test system: Brain; assay: Biodistribution in ddY mouse brain at 0.1 to 0.4 uCi, iv after 2 mins by gamma counting; assay type: ADME, organism-based; conditions: in vivo; how it was run: as §1
# [18] = test system: Blood; assay: Biodistribution in ddY mouse blood at 0.1 to 0.4 uCi, iv after 10 mins by gamma counting; assay type: ADME, organism-based; conditions: in vivo; how it was run: as §1
# [19] = test system: Lung; assay: Biodistribution in ddY mouse lung at 0.1 to 0.4 uCi, iv after 30 mins by gamma counting; assay type: ADME, organism-based; conditions: in vivo, 0.5 h; how it was run: as §1
# [20] = test system: Brain; assay: Biodistribution in ddY mouse brain at 0.1 to 0.4 uCi, iv after 60 mins by gamma counting; assay type: ADME, organism-based; conditions: in vivo, 1 h; how it was run: as §1
# [21] = test system: Liver; assay: Biodistribution in ddY mouse liver at 0.1 to 0.4 uCi, iv after 2 mins by gamma counting; assay type: ADME, organism-based; conditions: in vivo; how it was run: as §1
# [22] = test system: Kidney; assay: Biodistribution in ddY mouse kidney at 0.1 to 0.4 uCi, iv after 60 mins by gamma counting; assay type: ADME, organism-based; conditions: in vivo, 1 h; how it was run: as §1
# [23] = test system: Lung; assay: Biodistribution in ddY mouse lung at 0.1 to 0.4 uCi, iv after 10 mins by gamma counting; assay type: ADME, organism-based; conditions: in vivo; how it was run: as §1
# [24] = test system: Blood; assay: Biodistribution in ddY mouse blood at 0.1 to 0.4 uCi, iv after 30 mins by gamma counting; assay type: ADME, organism-based; conditions: in vivo, 0.5 h; how it was run: as §1
# [25] = test system: Heart; assay: Biodistribution in ddY mouse heart at 0.1 to 0.4 uCi, iv after 60 mins by gamma counting; assay type: ADME, organism-based; conditions: in vivo, 1 h; how it was run: as §1
# [26] = test system: Spleen; assay: Biodistribution in ddY mouse spleen at 0.1 to 0.4 uCi, iv after 60 mins by gamma counting; assay type: ADME, organism-based; conditions: in vivo, 1 h; how it was run: as §1
# [27] = test system: Kidney; assay: Biodistribution in ddY mouse kidney at 0.1 to 0.4 uCi, iv after 30 mins by gamma counting; assay type: ADME, organism-based; conditions: in vivo, 0.5 h; how it was run: as §1
# [28] = test system: Stomach; assay: Biodistribution in ddY mouse stomach assessed per organ at 0.1 to 0.4 uCi, iv after 60 mins by gamma counting; assay type: ADME, organism-based; conditions: in vivo, 1 h; how it was run: as §1
# [29] = test system: Stomach; assay: Biodistribution in ddY mouse stomach assessed per organ at 0.1 to 0.4 uCi, iv after 10 mins by gamma counting; assay type: ADME, organism-based; conditions: in vivo; how it was run: as §1
# [30] = test system: Liver; assay: Biodistribution in ddY mouse liver at 0.1 to 0.4 uCi, iv after 30 mins by gamma counting; assay type: ADME, organism-based; conditions: in vivo, 0.5 h; how it was run: as §1
# [31] = test system: Brain; assay: Biodistribution in ddY mouse brain at 0.1 to 0.4 uCi, iv after 30 mins by gamma counting; assay type: ADME, organism-based; conditions: in vivo, 0.5 h; how it was run: as §1
# [32] = test system: Spleen; assay: Biodistribution in ddY mouse spleen at 0.1 to 0.4 uCi, iv after 30 mins by gamma counting; assay type: ADME, organism-based; conditions: in vivo, 0.5 h; how it was run: as §1
# [33] = test system: Intestine; assay: Biodistribution in ddY mouse intestine at 0.1 to 0.4 uCi, iv after 2 mins by gamma counting; assay type: ADME, organism-based; conditions: in vivo; how it was run: as §1
# [34] = test system: Heart; assay: Biodistribution in ddY mouse heart at 0.1 to 0.4 uCi, iv after 10 mins by gamma counting; assay type: ADME, organism-based; conditions: in vivo; how it was run: as §1
# [35] = test system: Pancreas; assay: Biodistribution in ddY mouse pancreas at 0.1 to 0.4 uCi, iv after 30 mins by gamma counting; assay type: ADME, organism-based; conditions: in vivo, 0.5 h; how it was run: as §1
# [36] = test system: Intestine; assay: Biodistribution in ddY mouse intestine at 0.1 to 0.4 uCi, iv after 10 mins by gamma counting; assay type: ADME, organism-based; conditions: in vivo; how it was run: as §1
# [37] = molecular target: T1, Amyloid-beta precursor protein (Homo sapiens, UniProt P05067); assay: Binding affinity to amyloid beta aggregate (unknown origin) by centrifugation method
# T1 sequence (P05067 whole entry): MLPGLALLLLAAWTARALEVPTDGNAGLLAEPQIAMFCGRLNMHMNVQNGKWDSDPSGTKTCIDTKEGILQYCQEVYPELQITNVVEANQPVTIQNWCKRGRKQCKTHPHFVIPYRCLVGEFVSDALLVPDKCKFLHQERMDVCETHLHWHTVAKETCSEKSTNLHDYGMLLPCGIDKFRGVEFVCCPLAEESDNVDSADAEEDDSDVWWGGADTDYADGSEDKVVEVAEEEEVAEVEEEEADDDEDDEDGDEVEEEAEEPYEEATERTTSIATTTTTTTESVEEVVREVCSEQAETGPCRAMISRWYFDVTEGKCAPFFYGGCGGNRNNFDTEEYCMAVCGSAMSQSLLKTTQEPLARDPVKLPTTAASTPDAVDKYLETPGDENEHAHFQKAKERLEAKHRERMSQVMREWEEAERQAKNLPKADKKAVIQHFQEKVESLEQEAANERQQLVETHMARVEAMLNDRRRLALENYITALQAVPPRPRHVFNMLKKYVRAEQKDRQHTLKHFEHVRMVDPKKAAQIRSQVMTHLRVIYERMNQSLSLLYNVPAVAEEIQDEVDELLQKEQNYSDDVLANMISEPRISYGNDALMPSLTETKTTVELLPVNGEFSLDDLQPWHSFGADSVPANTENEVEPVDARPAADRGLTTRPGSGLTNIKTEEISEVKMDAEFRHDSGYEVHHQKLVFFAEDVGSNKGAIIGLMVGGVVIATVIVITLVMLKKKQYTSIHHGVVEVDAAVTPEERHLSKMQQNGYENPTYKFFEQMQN
# How it was run: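 Aβ(1-42) aggregated at 0.25 mg/mL in pH 7.4 buffer (10 mM sodium phosphate, 1 mM EDTA), 37 °C for 42 h with shaking. [125I]ligand at 4–500 nM final (set with unlabelled compound) in 10% EtOH incubated with aggregates 2 h at room temperature. Centrifuged 16,000 rpm, 10 min; supernatant gamma-counted for bound/free ratio. Nonspecific binding with 10 µM unlabelled ligand. Kd and Bmax from Scatchard analysis.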
# [38] = test system: Kidney; assay: Biodistribution in ddY mouse kidney at 0.1 to 0.4 uCi, iv after 2 mins by gamma counting; assay type: ADME, organism-based; conditions: in vivo; how it was run: as §1
# [39] = test system: Intestine; assay: Biodistribution in ddY mouse intestine at 0.1 to 0.4 uCi, iv after 60 mins by gamma counting; assay type: ADME, organism-based; conditions: in vivo, 1 h; how it was run: as §1
# [40] = test system: Liver; assay: Biodistribution in ddY mouse liver at 0.1 to 0.4 uCi, iv after 60 mins by gamma counting; assay type: ADME, organism-based; conditions: in vivo, 1 h; how it was run: as §1
# [41] = test system: Spleen; assay: Biodistribution in ddY mouse spleen at 0.1 to 0.4 uCi, iv after 10 mins by gamma counting; assay type: ADME, organism-based; conditions: in vivo; how it was run: as §1
# [42] = test system: Spleen; assay: Biodistribution in ddY mouse spleen at 0.1 to 0.4 uCi, iv after 2 mins by gamma counting; assay type: ADME, organism-based; conditions: in vivo; how it was run: as §1
# [43] = molecular target: T1, Amyloid-beta precursor protein; assay: Displacement of [125I]IMPY from amyloid beta (1 to 42) (unknown origin) after 3 hrs by gamma counting
# How it was run: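 Filtered through GF/B filters and bound radioactivity gamma-counted. IC50 from displacement curves of three independent experiments; Ki calculated with the Cheng–Prusoff equation.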
# [44] = species: Mus musculus; assay: Binding affinity to amyloid beta plaques in wild type mouse brain at 100 uM after 3 to 10 hrs using Thioflavin S staining by fluorescence microscopy; assay type: tissue-based
# How it was run: (§2)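 Brains of female Tg2576 mice (32 months) or wild-type controls (30 months) removed after decapitation and frozen in powdered dry ice. 10 µm sections incubated with compound (100 µM) for 3–10 h, then washed twice for 5 min in 50% EtOH or 50% DMSO. Fluorescence imaged with a GFP filter set (ex 470 nm, em >535 nm). Adjacent sections stained with thioflavin S to confirm plaques.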
# [45] = species: Mus musculus; assay: Binding affinity to amyloid beta plaques in Tg2576 transgenic mouse brain at 100 uM after 3 to 10 hrs using Thioflavin S staining by fluorescence microscopy; assay type: tissue-based; how it was run: as §2
compound,measurement,setting,value
CCN(CC)CCCC(C)Nc1c2ccc([125I])cc2nc2ccc(OC)cc12 (stereo not given),Drug uptake,[1],15.53 % ID/g
same,Drug uptake,[2],9.7 % ID/g
same,Drug uptake,[3],0.52 % ID/g
same,logD,[4],1.11
same,Drug uptake,[5],5.85 % ID/g
same,Drug uptake,[6],7 % ID/g
same,Drug uptake,[7],25.58 % ID/g
same,Drug uptake,[8],1.18 %ID
same,Drug uptake,[9],6.32 % ID/g
same,Drug uptake,[10],4.21 % ID/g
same,Drug uptake,[11],0.33 % ID/g
same,Drug uptake,[12],4.4 % ID/g
same,Drug uptake,[13],13.58 % ID/g
same,Drug uptake,[14],73.08 % ID/g
same,Drug uptake,[15],1.48 %ID
same,Drug uptake,[16],4.76 % ID/g
same,Drug uptake,[17],0.32 % ID/g
same,Drug uptake,[18],1.85 % ID/g
same,Drug uptake,[19],35.64 % ID/g
same,Drug uptake,[20],0.28 % ID/g
same,Drug uptake,[21],8.15 % ID/g
same,Drug uptake,[22],12.19 % ID/g
same,Drug uptake,[23],59.55 % ID/g
same,Drug uptake,[24],0.73 % ID/g
same,Drug uptake,[25],3.96 % ID/g
same,Drug uptake,[26],11.17 % ID/g
same,Drug uptake,[27],13.93 % ID/g
same,Drug uptake,[28],1.24 %ID
same,Drug uptake,[29],1.33 %ID
same,Drug uptake,[30],11.02 % ID/g
same,Drug uptake,[31],0.24 % ID/g
same,Drug uptake,[32],10.88 % ID/g
same,Drug uptake,[33],1.89 % ID/g
same,Drug uptake,[34],13.09 % ID/g
same,Drug uptake,[35],7.67 % ID/g
same,Drug uptake,[36],2.55 % ID/g
same,Kd,[37],0.0484 µM
same,Drug uptake,[38],10.23 % ID/g
same,Drug uptake,[39],5.59 % ID/g
same,Drug uptake,[40],11.61 % ID/g
same,Drug uptake,[41],9.38 % ID/g
same,Drug uptake,[42],6.14 % ID/g
CCN(CC)CCCC(C)Nc1c2ccc(I)cc2nc2ccc(OC)cc12 (stereo not given),Ki,[43],0.353 µM
same,Activity,[44],inactive
same,Activity,[45],Active

# From ChEMBL document CHEMBL2321753, “Synthesis and biological evaluation of radioiodinated quinacrine-based derivatives for SPECT imaging of Aβ plaques” (Eur J Med Chem, 2013)
